Drawing on ChEMBL document CHEMBL1133101, “7-Methyl-6,7,8,9,14,15-hexahydro-5H-benz[d]indolo[2,3-g]azecine: a new heterocyclic system and a new lead compound for dopamine receptor antagonists” (J Med Chem, 2000), this text covers Activity and Decrease for four compounds.

The target in test [1] is T1, 5-hydroxytryptamine receptor 1A (Homo sapiens) (UniProt P08908).
T1 sequence (whole entry): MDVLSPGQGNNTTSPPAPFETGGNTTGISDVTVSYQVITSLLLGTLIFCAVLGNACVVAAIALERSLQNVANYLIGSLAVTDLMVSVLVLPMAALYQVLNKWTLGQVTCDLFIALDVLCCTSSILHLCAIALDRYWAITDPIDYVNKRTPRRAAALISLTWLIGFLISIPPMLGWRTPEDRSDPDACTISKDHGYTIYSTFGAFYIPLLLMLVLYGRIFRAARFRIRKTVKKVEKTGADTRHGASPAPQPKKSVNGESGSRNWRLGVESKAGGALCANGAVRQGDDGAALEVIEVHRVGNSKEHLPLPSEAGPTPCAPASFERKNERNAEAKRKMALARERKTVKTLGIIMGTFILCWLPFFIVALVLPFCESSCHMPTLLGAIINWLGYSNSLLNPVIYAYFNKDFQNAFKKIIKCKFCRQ
The test is described as follows: Percent decrease in 5-hydroxytryptamine 1A receptor binding using 8-OH-DPAT. Also on record: concentration or dose not given beside the values. A digest of the protocol:
(§1)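 Preliminary screen of receptors isolated from rat or pig tissues, run with minor changes to standard procedures. Each compound was tested at a single fixed concentration for each receptor. The read-out was the percent decrease in binding of the named radioligand.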

For test [2], the target named is D(2) dopamine receptor (Rattus norvegicus) (UniProt P61169). As to the kind of experiment: Percent decrease in Dopamine receptor D2 binding using spiperone. Further details: scale not given: the % may be the effect or the level left. The method in brief:
as §1

For test [3], the target named is GABA-A receptor; anion channel (Homo sapiens) (UniProt P14867+P47870+P18507+P28472+P48169+Q99928+Q9UN88+P34903+O00591+O14764+Q8N1C3+P18505+P78334+P47869+P31644+Q16445). As to the kind of experiment: Displacement of muscimol from GABA-A receptor. Format: protein-complex assay. A digest of the protocol: as §1
The target of test [4] is Glutamate [NMDA] receptor (Homo sapiens) (UniProt Q05586+Q12879+Q13224+O15399+O60391+Q14957+Q8TCU5). The test is described as follows: Percent decrease of N-methyl-D-aspartate glutamate receptor binding using MK-801. Format: protein-complex assay. Also on record: concentration or dose not given beside the values. A digest of the protocol:
as §1

Test [5] in a line: Percent decrease of Endothelin receptor binding using [125I]sarafotoxin. Also on record: concentration or dose not given beside the values.
The target in test [6] is Angiotensin II receptor (Homo sapiens) (UniProt P30556+P50052). As to the kind of experiment: Percent decrease of Angiotensin II receptor binding. Type of test: protein assay. Further details: concentration or dose not given beside the values. The method in brief:
as §1

The target in test [7] is T2, Muscarinic acetylcholine receptor M1 (Homo sapiens) (UniProt P11229).
T2 sequence (whole entry): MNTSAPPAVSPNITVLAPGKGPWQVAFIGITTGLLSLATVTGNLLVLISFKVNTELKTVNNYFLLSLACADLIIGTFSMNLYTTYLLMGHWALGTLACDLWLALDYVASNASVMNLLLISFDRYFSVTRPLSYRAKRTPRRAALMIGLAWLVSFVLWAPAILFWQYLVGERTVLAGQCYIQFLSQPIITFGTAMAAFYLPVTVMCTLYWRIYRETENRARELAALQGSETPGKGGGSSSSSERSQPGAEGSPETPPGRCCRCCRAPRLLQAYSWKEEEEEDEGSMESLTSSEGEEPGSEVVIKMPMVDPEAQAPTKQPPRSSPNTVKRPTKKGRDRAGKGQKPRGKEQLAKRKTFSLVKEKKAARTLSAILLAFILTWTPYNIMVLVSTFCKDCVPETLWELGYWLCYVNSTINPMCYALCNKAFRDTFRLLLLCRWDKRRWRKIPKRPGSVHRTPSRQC
As to the kind of experiment: Percent decrease of Muscarinic acetylcholine receptor M1 binding using pirenzepine. Also on record: scale not given: the % may be the effect or the level left. A digest of the protocol:
as §1

Test [8] concerns the target Adrenergic receptor alpha-1 (Homo sapiens) (UniProt P35348+P25100+P35368). The test is described as follows: Percent decrease in Alpha-1 adrenergic receptor binding using prazosin. Type of test: protein assay. The method in brief: as §1
Test [9] deals with T3, Adenosine receptor A1 (Homo sapiens) (UniProt P30542).
T3 sequence (whole entry): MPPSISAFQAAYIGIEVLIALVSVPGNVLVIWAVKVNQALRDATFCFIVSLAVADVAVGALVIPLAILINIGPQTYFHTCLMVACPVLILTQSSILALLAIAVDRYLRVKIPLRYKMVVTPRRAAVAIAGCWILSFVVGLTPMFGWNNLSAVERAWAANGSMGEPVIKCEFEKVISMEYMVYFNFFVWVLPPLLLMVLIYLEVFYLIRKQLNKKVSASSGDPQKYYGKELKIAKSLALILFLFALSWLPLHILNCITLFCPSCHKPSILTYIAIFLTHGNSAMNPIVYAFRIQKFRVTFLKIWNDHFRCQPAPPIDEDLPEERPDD
The test is described as follows: Percent decrease in adenosine-A1-receptor binding using CPDPX. Also on record: scale not given: the % may be the effect or the level left. A digest of the protocol:
as §1

Chain of D(2) dopamine receptor (Rattus norvegicus) (P61169 whole entry): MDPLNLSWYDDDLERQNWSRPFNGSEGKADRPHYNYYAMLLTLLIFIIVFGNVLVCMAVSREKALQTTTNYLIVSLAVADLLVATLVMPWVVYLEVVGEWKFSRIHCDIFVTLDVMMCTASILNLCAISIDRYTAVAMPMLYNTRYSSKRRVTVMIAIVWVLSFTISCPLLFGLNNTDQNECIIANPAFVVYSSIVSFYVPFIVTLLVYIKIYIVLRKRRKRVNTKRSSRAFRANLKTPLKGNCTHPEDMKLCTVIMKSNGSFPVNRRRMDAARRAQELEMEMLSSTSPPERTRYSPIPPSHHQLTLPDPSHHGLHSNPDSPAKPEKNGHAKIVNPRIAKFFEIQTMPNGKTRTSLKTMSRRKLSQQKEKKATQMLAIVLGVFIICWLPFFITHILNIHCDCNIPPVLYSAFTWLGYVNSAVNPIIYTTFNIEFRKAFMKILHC

Take `c1ccc2c3c([nH]c2c1)C1c2[nH]c4ccccc4c2CCN1CC3`: the Activity in test [1] is -25%; in test [2] it was -51%; in [3] it was 5%; in [4], -52%; in test [5] it was 1%; in [6], 0%. For the same compound, the Activity in test [7] is -18%; in [9] it was 17%. Also, the Decrease in test [8] is -88%.

With `c1ccc2c(c1)CCN1CCc3c([nH]c4ccccc34)C21` (centres undefined), the Activity is -12% in test [1]; -19% in [2]; -17% in test [3]; -33% in test [4]; -1% in [5]; 0% in [6]. Also, the Activity in test [7] was -22%; in test [9] it was 13%. In addition, in test [8], the Decrease was -82%.

In the case of `CN1CCc2ccccc2Cc2[nH]c3ccccc3c2CC1`, the Activity in test [1] was -72%; in test [3] it was -9%; in test [4] it was -18%; in [5], 0%; in test [6], 6%; in test [7], -9%. Further, the Decrease in [8] is -97%.

For `COc1cc2c(cc1OC)C1c3[nH]c4ccccc4c3CCN1CC2` (centres undefined), the Activity is -21% in [1]; -11% in [2]; -26% in test [3]; -14% in test [4]; 0% in test [5]; 6% in test [6]. Also, the Activity in test [7] was -11%; in [9], 26%. Moreover, in test [8], the Decrease was -94%.
